The values that follow come from the EternaBench riboswitch data.

This series has as its system MS2 coat protein. The series is described as follows: apparent Kd, MS2 coat protein; higher = weaker binding; RNA-MaP array; FMN 200 µM where present. The gist of the method: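 Green signal from SNAP-549-labelled MS2 coat protein was normalised to red-channel RNA signal and to the median Fmax of control clusters. The protein was titrated from 0.7 or 1.5 nM, doubling to 3 µM, without and then with constant ligand, over designs transcribed by stalled E. coli RNA polymerase on Illumina sequencing-chip clusters, in 100 mM Tris-HCl pH 7.5, 80 mM KCl, 4 mM MgCl2, BSA, DTT, yeast tRNA and Tween-20. The apparent Kd is the median of filtered per-cluster binding-curve fits.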

Setting [1] is: designed as: OFF switch for flavin mononucleotide, no ligand.
[2] abbreviates: ligand present: flavin mononucleotide, designed as: OFF switch for flavin mononucleotide.
[3] abbreviates: designed as: ON switch for flavin mononucleotide, no ligand.
The mark [4] stands for this setting: ligand present: flavin mononucleotide, designed as: ON switch for flavin mononucleotide.

As a reminder, the apparent Kd is the concentration giving half-maximal binding under the conditions of the assay. “UUGUUAAGGAGAGGAUAUUGACAUGAGGAUCACCCAUGUACAUGGGAGUGUUUACUGAAUUCUUACGAGAAGGCUUACAUAUUU”: the “apparent Kd” value reads like this: under setting [1], 216 nM; under setting [2], 102 nM.

“GAAAUACAUGAGGAUCACCCAUGUGAGGAUAUGCUAUGGAAAUAAAAAAUAAAACAUAGCAGAAGGUACAAAAG”: the “apparent Kd” value by setting is: under setting [1], 71.5 nM; under setting [2], 106 nM.

As for “AAACGUAGAGGAUAUACAUAAGUAUUACGAAAGUAAUACAAACAUGAGGAUCACCCAUGUAGAAGGCUACGAAA”, the “apparent Kd” value came to 25.4 nM under setting [1] and 35.3 nM under setting [2].

In the case of “GAGCCCGUCGAGGAUAUACACCAUAUAUGGCUUGUAGAAGGUGACACAUGAGGAUCACCCAUGUUUGUGGUACA”, the “apparent Kd” value by setting is: under setting [1], 63.2 nM; under setting [2], 35 nM.

As to “GGUCCAUUAUGAGGAUAUGGCACCUUAUUGGUGCCAGAAGGCAUGUCUUCACAUGAGGAUCACCCAUGUUAAAUAAAUUGGACC”, the “apparent Kd” value stood at 16.3 nM under setting [3] and 17.7 nM under setting [4].

On to “UGAAAGUGAGGAUAUGGUGAGUAGUGCCUGAGCGCUGCUCACCAGAAGGCACAUGAGGAUCACCCAUGUAAAUG”, for which the “apparent Kd” value is 53.4 nM under setting [1] and 170 nM under setting [2].

Regarding “AGGAAGCAAGGAUAUACGAGGAGAAGGUGGAGAGUUAAAGGACAUGAGGAUCACCCAUGUAGAAGGUGCGAGAA”, the “apparent Kd” value is 59.7 nM under setting [1] and 76.8 nM under setting [2].

Take “GUGGUCAGACAUGAGGAUCACCCAUGUGGAAUAAAUAACGGACAGGAUAUAGAAUAUAGGAUAUACUAGAAGGGUUGAUUGGUG”: the “apparent Kd” value is, setting by setting: under setting [3], 55.7 nM; under setting [4], 57.3 nM.

“AAGUAGGUAGGAUAUGCAUAGAUACAGAUUCAUGUGGAACUACAUGAGGAUCACCCAUGUAGAAGGACCUAAUA”: the “apparent Kd” value was 21.1 nM under setting [1] and 29.6 nM under setting [2].

For the sequence “AUCUUGUCAGGAUAUCUGACAAGUGACGAAAGUCACAGUUCAGAGAAGGUACAUGAGGAUCACCCAUGUAGAAC”, the “apparent Kd” value came out at 19.4 nM under setting [1] and 19.2 nM under setting [2].

Take “AGGUAAACCACAGGAUAUGGCUAGUAUAACUAGCCAGAAGGGUGGUCGAAACCAUGUAAAUACAUGAGGAUCACCCAUGUGUCC”: the “apparent Kd” value came to 400 nM under setting [3] and 131 nM under setting [4].

For “CUUAGUAUCUAGGAUAUCUAGUACAUAGUAUCUAGAGAAGGAGAUACAUGAGGAUCACCCAUGUUCUGUGUUCU”, the “apparent Kd” value is, setting by setting: under setting [1], 23.9 nM; under setting [2], 68.7 nM.

With “GAAGUUGGUAGGCCCUCGGAACAUGAGGAUCACCCAUGUAAGGAGGAUAUGCCCGGUACCCGCUGGCAGAAGGCCUUAUAAGAA”, the “apparent Kd” value reads like this: under setting [1], 11.1 nM; under setting [2], 68.8 nM.

Consider “UUUUAUUAGUAAGGAUAUACUAGCGAUUAGCUUGUAGAAGGUACAGUCUUAUGUAUAGCAUGUUAACAUGAGGAUCACCCAUGU”, for which the “apparent Kd” value under setting [3] was 20.9 nM and the “apparent Kd” value under setting [4] was 14 nM.

Consider “UUUUAACAUGAGGAUCACCCAUGUGAGGAUAUCGUUAUUUUUAUUAAUAUUAAUAAAACGAGAAGGCACAUUUU”, for which the “apparent Kd” value runs as follows: under setting [1], 104 nM; under setting [2], 114 nM.

“AGUGUGUUAGGAUAUCGGAUAUGCUGGAGGAGGUGGAGUUACGAGAAGGAACAUGAGGAUCACCCAUGUAGGAC”: the “apparent Kd” value is, setting by setting: under setting [1], 25.8 nM; under setting [2], 23.2 nM.

Take “GAUCGUAUCCUAGGAUAUUCAUUAAACAUGAGGAUCACCCAUGUUAAUUUGGGAGAAGGAGGAUACGAUCAACAGCGAAAGCUG”: the “apparent Kd” value is, setting by setting: under setting [3], 10.6 nM; under setting [4], 5.15 nM.

In the case of “AACUAACAUGAGGAUCACCCAUGUUGCAGCGGUUGAGGAUAUGUGGGUGAAAAUAGCAUGGCAGAAGGCGAGUGUA”, the “apparent Kd” value came to 120 nM under setting [3] and 238 nM under setting [4].

Turning to “ACACAGAAAGGAUAUGCAGGGAGAUAAAGCUUCUUGUUCCAACAUGAGGAUCACCCAUGUAGAAGGUUCGAAAA”, the “apparent Kd” value was 32 nM under setting [1] and 99.5 nM under setting [2].

As for “AACCAUGUCCGAGGAUAUCUGGAAACAUUUCCAAGAGAAGGCGGACAUGAGGAUCACCCAUGUCUCUCCUCAUCAAAUCCAAGU”, the “apparent Kd” value reads like this: under setting [1], 12.4 nM; under setting [2], 94.6 nM.

As to “GCGAUUUUGUAAGGAUAUACACCAGUUUUAAGUGUAGAAGGUACUUACAUGAGGAUCACCCAUGUAUAAAUGUAUAAUAGUCGC”, the “apparent Kd” value by setting is: under setting [3], 6.92 nM; under setting [4], 6.87 nM.

Take “GGAUAGGAGAGAGGAUAUACGUGCUAGAGAUACUAGCAAAAUUUCCUCACAUGAGGAUCACCCAUGUAGAAGGCUGUCCUAUCG”: the “apparent Kd” value came out at 11.1 nM under setting [1] and 210 nM under setting [2].

“CGAAGUAGCACAGGAUAUCAUACAUGAGGAUCACCCAUGUCAAGAAACAAAUGAGAAGGGUGCAGACGGUGUUGGAGCUGUUGC”: the “apparent Kd” value is 192 nM under setting [3] and 26.6 nM under setting [4].

Regarding “GUGCCUAACUAGAAGGCAGUAUGCAAAGCAUUCUGAGGAUAUGGGUUCCGGAAACGGACAUGAGGAUCACCCAUGUGGCACAAA”, the “apparent Kd” value was 312 nM under setting [3] and 20.3 nM under setting [4].

Regarding “CUGGUUGUCGAGGAUAUGUCCCGGCUCGCAGUCGCAGAAGGCGACACAUGAGGAUCACCCAUGUCGGUUCGCGU”, the “apparent Kd” value by setting is: under setting [1], 13.8 nM; under setting [2], 13.3 nM.

For the sequence “AAAAGGCAUCGUGACAUGAGGAUCACCCAUGUGAUUUGCUCACAGGAUAUCAUGCUCACGGAGCCUGAGAAGGGUGAAAGCUAA”, the “apparent Kd” value reads like this: under setting [3], 28.7 nM; under setting [4], 54.7 nM.

For the sequence “AUGGACGCAGGAUAUACAUGAGGAUCACCCAUGUUAGGGUUAAGAGAAGGAAGGGAGAGUAGAAGGGCGAGAGU”, the “apparent Kd” value is, setting by setting: under setting [1], 118 nM; under setting [2], 89.3 nM.

Regarding “AAUACACUCUAGGAUAUUCAUGCCAGCAGUAUCGAAGAAGGAGAGACAUGAGGAUCACCCAUGUGGAAGCUCCU”, the “apparent Kd” value worked out at 13.1 nM under setting [1] and 16.4 nM under setting [2].

Take “UCGACCAGCGCAACUCGAACAUGAGGAUCACCCAUGUACUCCAGAAGGCCGCCCAAGUACGGAGUGGAGGAUAUGGAGGUUCUC”: the “apparent Kd” value runs as follows: under setting [3], 56.9 nM; under setting [4], 86.1 nM.

In the case of “GGUUAUGAAGGAUAUACAUGAGGAUCACCCAUGUUACGUACUUCGGGAUUCUGCCAGUGUAGAAGGUCAUGUCU”, the “apparent Kd” value worked out at 24.3 nM under setting [1] and 49.2 nM under setting [2].

Take “CAGUACUGAGGAUAUACAUGAGGAUCACCCAUGUGUUCCAGCUAGGAAACUGGCAAAAGUAGAAGGCAGUACUG”: the “apparent Kd” value under setting [1] turned out to be 22.8 nM and the “apparent Kd” value under setting [2] stood at 320 nM.

As for “AUUUAGUCAGGAUAUACAUGAGGAUCACCCAUGUAAACUUUUAGUUUAAUUUGAAUGUGUAGAAGGGACAUUUU”, the “apparent Kd” value turned out to be 28.8 nM under setting [1] and 29.8 nM under setting [2].

As for “GAACCUCUUGUGAGGAUAUGCUGUUGAACGAGCUUGCAGAAGGCACAUGAGGAUCACCCAUGUCUCUUCUGGGU”, the “apparent Kd” value reads like this: under setting [1], 20.4 nM; under setting [2], 28.2 nM.

Turning to “AAACAUGAGGAUCACCCAUGUAAACGAGAAGGGCGAGAGAGUAGAGGAUAGGAGAAAGAUGAGUCGCAGGAUAUCGACCUCAUA”, the “apparent Kd” value by setting is: under setting [3], 16 nM; under setting [4], 17 nM.

As for “UCAGUUCUGCAAGGAUAUCGUCCUAGUUUGGUACGAGAAGGUGCUUUUGUUUUUUCCUUGUGUUGACAUGAGGAUCACCCAUGU”, the “apparent Kd” value came out at 35.8 nM under setting [1] and 46.5 nM under setting [2].

“GACAUACAUGAGGAUCACCCAUGUUCAAACGGGCAAGGAUAUGUGUGGAAACCAUACUAUACAGAAGGUGUCUGUC”: the “apparent Kd” value was 28.4 nM under setting [3] and 18.7 nM under setting [4].

Regarding “ACCAGUGCAUGAGGAUAUCACAUCGGUAUCCUCCAGUGCGGCGUUCGACAUGAGGAUCACCCAUGUGAGAAGGCAUGAACUCGG”, the “apparent Kd” value reads like this: under setting [1], 15.6 nM; under setting [2], 18.6 nM.

As to “GGUUGUCAUAGUCAUCCUUAACGUACAUGAGGAUCACCCAUGUAGGAUAUGCUACUCAAAGAGUAGCAGAAGGGCGUGUGUCUU”, the “apparent Kd” value under setting [1] is 31 nM and the “apparent Kd” value under setting [2] came out at 35.5 nM.

As to “AAAAAGGUAGGAUAUACGAAAAAAAAGGGUAGAAAAAAAACACAUGAGGAUCACCCAUGUAGAAGGACCAAAAA”, the “apparent Kd” value is, setting by setting: under setting [1], 27.4 nM; under setting [2], 63 nM.

For “AAAAACGGAGGAUAUACAAAUUAAGGAAGAAAACACGAAAAACAUGAGGAUCACCCAUGUAGAAGGCCGGAAAA”, the “apparent Kd” value is 22.6 nM under setting [1] and 28.2 nM under setting [2].

For the sequence “GGUGAAGCAGGAUAUGUAUCGAUAUACAUGAGGAUCACCCAUGUCAUGUUCGAAUCGCAUAUAGAAGGGCUUCACC”, the “apparent Kd” value under setting [1] is 13.4 nM and the “apparent Kd” value under setting [2] is 16.7 nM.

“GGAAUAUUUACAGGAUAUCAUUUGUAAAUUCGAUGAGAAGGGUAGAUGUCUUACACGACUUGUUACAUGAGGAUCACCCAUGUU”: the “apparent Kd” value was 43.3 nM under setting [3] and 33.3 nM under setting [4].

“AACCGUGCGGAGGAUAUUGAUAUCCCAGUCUAUCAAGAAGGCUGCACAUGAGGAUCACCCAUGUGAUCCGUGCU”: the “apparent Kd” value under setting [1] was determined as 21.2 nM and the “apparent Kd” value under setting [2] amounted to 116 nM.

For “AACCUAUUACAGAAGGCCAGCUACAUGAGGAUCACCCAUGUCGAGUCAUGGAGGAUAUGUAGUAACCUGCACGCGGGCGGAUAC”, the “apparent Kd” value under setting [3] turned out to be 50.7 nM and the “apparent Kd” value under setting [4] was found to be 7.18 nM.

As to “UGUUGUUCAGGAUAUGAUGUUUUAUACAUGAGGAUCACCCAUGUGGGUCCUGAUUUGGCGUCAGAAGGGAAUGUUG”, the “apparent Kd” value runs as follows: under setting [1], 108 nM; under setting [2], 222 nM.

For the sequence “GUGCGGAACCUAGGAUAUCCGACAUGGACAGGUGGUAAGUCUCCCACAUGAGGAUCACCCAUGUAGGAGAAGGAGGAUCACGGG”, the “apparent Kd” value reads like this: under setting [1], 6.84 nM; under setting [2], 7.39 nM.

Take “CAGCUACCCAGUAUGGGUAUUUUUACAGAAGGCCAGGUACAUGAGGAUCACCCAUGUUAAGUUAUGGAGGAUAUGUUAGUGUAU”: the “apparent Kd” value is, setting by setting: under setting [3], 27.9 nM; under setting [4], 7.18 nM.

For the sequence “AACAUGAGGAUCACCCAUGUCCCACCAGAAGGCUGGCGGUGGUAGGAAAGGCUACGACAAAUAACAGAGGAUAUGGUGAAUGCA”, the “apparent Kd” value was 88.9 nM under setting [3] and 20.8 nM under setting [4].
